Screens as filed in PubChem BioAssay.
Hits are enriched below; roughly 0.7% of the tested compounds scored in any of these assays.
Lipid droplet = modulators of hepatic lipid droplet formation. 0.4% of 240,000 active. AML12 mouse hepatocytes, oleate lipid droplets, BODIPY imaging. AID 1656. inhibition, % at 6.5 µM;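 active = lipid droplet intensity inhibited by at least 50%, with more than 500 cells counted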
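Assay system: AML12 hepatocytes (mouse) / Also added: 100 µM oleic acid challenge / Times: overnight treatment with compound plus oleate / Detection: high-content imaging of BODIPY-stained droplets and DAPI nuclei / Evaluation: % inhibition of lipid droplet signal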
STK33 inh = human STK33 kinase inhibition; Q9BYT3; purified STK33, MBP phosphorylation, ADP-Glo luminescence; inhibition, % at 10 µM; 0.073% of 320,000 active; AID 2661;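 active = inhibition at or above 25%, using the most active replicate where run in duplicate; inactive = inhibition below 25%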
GSK3beta inhib = human GSK3beta kinase inhibition; 0.038% of 300,000 active; activity score (negative = inhibition), % at 10 µM; GST-GSK3beta kinase, ADP-Glo luminescence, 60 min; stronger effect = lower value; AID 2097;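 active = more than half of replicate wells score below -50%, meaning over 50% inhibition versus plate controls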;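 note: 0% = median DMSO wells and -100% = median GW8510 positive control wells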
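Test system – GST-tagged human GSK3beta kinase, cell-free · Incubation – 60 min enzyme reaction, room temperature · Signal – ADP-Glo luminescence · Also added – peptide substrate and ATP at 25 µM · Controls – DMSO neutral wells and GW8510 at 20 µM as positive · Buffer or medium – Tris/MgCl2 kinase buffer · Measure – Luminescence-derived activity versus plate DMSO and GW8510 wells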
HSV augment = HSV replication enhancement. HSV replication augmentation in cells, fold increase. maximum fold increase. 0.005% of 220,000 active; in the data active = maximum fold increase above about 1.5; tested in PC3 cells
GSK3 alpha inh = human GSK-3 alpha kinase inhibition. ADP-Glo luminescence, 60 min. P49840. 0.1% of 320,000 active. inhibition, % at 10 µM;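 active = more than half of replicates show inhibition above 20%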;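 note: GST-tagged GSK-3 alpha with peptide substrate and 25 µM ATP; 0% = DMSO neutral wells and 100% = GW8510 positive control wells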
Rce1 inh = inhibitors of yeast Ras-converting enzyme; Q03530; yeast membranes, quenched prenylated peptide cleavage fluorescence; calls only; 0.27% of 290,000 active;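 active = fall in fluorescence gain of 50% or more versus controls, with final raw signal at or below 3038400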;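 note: plate controls were neutral control wells for no effect and wells lacking membranes for full effect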
Target sequence (Q03530 whole entry, looked up): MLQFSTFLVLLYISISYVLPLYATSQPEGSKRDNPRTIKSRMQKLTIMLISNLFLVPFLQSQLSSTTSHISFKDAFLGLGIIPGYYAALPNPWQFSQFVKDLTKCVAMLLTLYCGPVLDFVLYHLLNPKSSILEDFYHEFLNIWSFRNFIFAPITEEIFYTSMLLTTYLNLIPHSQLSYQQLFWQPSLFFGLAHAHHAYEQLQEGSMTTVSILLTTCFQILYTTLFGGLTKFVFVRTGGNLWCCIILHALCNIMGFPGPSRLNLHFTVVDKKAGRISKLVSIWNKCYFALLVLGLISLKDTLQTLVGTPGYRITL
Lipid drop inh = confirmation of inhibitors of hepatic lipid droplet formation; shares compounds with Lipid droplet; AML12 mouse hepatocytes, BODIPY lipid droplet imaging; droplets induced with 100 µM oleic acid; inhibition, % at 5.2 µM; 65% of 870 active;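 active = inhibition of lipid droplet metric at least 50%, with more than 300 cells in each of four replicates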;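 note: plate controls were DMSO with oleic acid for no effect and 5 µM Triacsin-C for full effect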
AML12 tox img = AML12 hepatocyte cytotoxicity (counter-screen). shares compounds with Lipid droplet. AML12 mouse hepatocytes, DAPI nuclear morphology cytotoxicity imaging; stronger effect = higher value; cells fed 100 µM oleate overnight. z-score at 5 µM. 3% of 870 active. AID 463200; in the data active = z-score above about 6.3;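 note: compound exposure lasted overnight at 37 °C before fixation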
AML12 tox conf = confirmation of cytotoxicity in AML12 mouse hepatocytes. 530 tested, under 10 active. cytotoxicity, % at 50 µM. AML12 mouse hepatocyte viability, ATP luminescence; cells loaded with 100 µM oleic acid. shares compounds with Lipid droplet;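 active = cytotoxicity above 50% in each of four replicates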;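 note: compound exposure lasted overnight at 37 °C before the ATP read; 0% = DMSO-treated cells and 100% = wells with no cells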
* marks the source's active call; other numbers are inactive results; i = inactive; x = no result shown.

SMILES	Lipid droplet	STK33 inh	GSK3beta inhib	HSV augment	GSK3 alpha inh	Rce1 inh	Lipid drop inh	AML12 tox img	AML12 tox conf
CCOc1ccc(CCNC(=O)COC(=O)c2c(C)nn(-c3ccccc3)c2C)cc1OCC	86*	1	3	x	-1	i	110*	-0.39	15
COc1ccc(C(=O)OCC(=O)NC(C)CCc2ccccc2)c(OC)c1 (stereo unspecified)	75*	0	-1	x	1	i	67	0.65	7
Cc1cccc(-c2nnc(NC(=O)c3ccco3)s2)c1	-16	-1	-1	x	0	i	x	x	x
O=[N+]([O-])c1ccc(C[n+]2cccc3ccccc32)cc1	32	-3	1	i	8	i	x	x	x
O=S1(=O)N=C(Oc2cccc3ccccc23)c2ccccc21	66*	-1	2	i	-6	i	23	-0.32	x
CCOC(=O)c1ccccc1NC(=O)CN1C(=O)NC(C)(CCc2ccccc2)C1=O (stereo unspecified)	x	5	-1	x	-2	i	x	x	x
Cc1cc(OCCn2ccnc2)cc(C)c1Cl	-11	0	-1	x	3	i	x	x	x
CCCCCCN(C(=O)CCCCCN1C(=O)NC(c2ccc(C(C)(C)C)cc2)C(C(=O)OCc2ccccc2)=C1C)C(C(=O)NCCCC)c1ccc(OCC(=O)OC)c(C(=O)OC)c1 (stereo unspecified)	1	x	-1	i	x	i	x	x	x
Cc1ccc(N=Nc2ccc3ccccc3c2O)cc1	82*	1	-2	x	1	i	53	0.11	x
Cc1cc2c(cc1S(=O)(=O)NCc1ccccc1)n(C)c(=O)c(=O)n2C	-2	-1	0	x	x	i	x	x	x
CN(C)c1ccc(C(CNS(=O)(=O)c2ccc(F)cc2)c2c[nH]c3ccccc23)cc1 (stereo unspecified)	32	0	3	i	0	i	x	x	x
COc1ccc2cc(C(N)=O)c(=Nc3ccc(C)cc3)oc2c1	6	1	6	i	0	i	x	x	x
COc1c(C)oc2cc(O)ccc2c1=O	2	4	-1	i	6	i	x	x	x
CN1C(=O)[C@H]2[C@@H](C3CC3)N3C(=O)CN(Cc4ccccn4)C(=O)[C@@]3(Cc3ccccc3)[C@H]2C1=O	60*	-1	2	x	1	i	6	-0.62	x
Cc1ccc(-n2cccc2/C=C2/NC(=O)N(CC(=O)Nc3cccc(C)c3)C2=O)cc1	90*	0	0	i	0	i	110*	0.011	12
COc1cccc(/C=C/C(=O)NCCc2ccc(OC)c(OC)c2)c1	54*	0	2	i	-1	i	49	0.058	x
CCCCNC(=S)N(C)/N=C/c1ccc(OCc2ccc(C(=O)OC)cc2)c(OC)c1	-2	1	4	i	-2	i	x	x	x
CCn1c(=O)c2cc(C(=O)NCCC(C)C)sc2c2ccccc21	54*	0	3	x	0	i	92*	-0.4	-2
CCOc1ccccc1NC(=O)CSCC(=O)Nc1ccccc1	57*	-2	-1	i	-3	i	96*	1.4	2
COc1ccc(N2C(=O)c3ccc(C(=O)Nc4ccc(NC(C)=O)cc4)cc3C2=O)cc1	3	-2	-2	x	-3	i	x	x	x
COc1ccc(/C=C/c2c(-c3ccc(OC)cc3)sc3ccc(N4CCOCC4)cc23)cc1	4	-1	-1	x	0	i	x	x	x
CS(=O)(=O)N(Cc1ccc(Cl)cc1)c1ccc(C(=O)N/N=C/c2cc3ccccc3nc2Cl)cc1	64*	0	-1	i	0	i	106*	-0.46	1
Cc1ccc(-c2cc(-c3c(C)nn(C)c(=O)c3N)[nH]n2)cc1	56*	-1	-1	i	-1	i	79*	-0.36	x
O=C(NCc1ccco1)c1ccc(Cn2c(=O)c3ccccc3n(Cc3ccc(Cl)cc3)c2=O)cc1	56*	1	2	i	-4	x	48	-0.48	x
